# In ChEMBL document CHEMBL1132292, “Potentiation of cADPR-induced Ca(2+)-release by methylxanthine analogues” (1999):
# Test system: not listed separately
# Assay: Compound was screened for their ability to potentiate [Ca2+] release induced by cADRP(an endogenous modulator of ryanodine receptor) in sea urchin egg homogenates at a concentration of 2 mM
# Assay type: functional, tissue-based
# Summary of the method: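 Lytechinus pictus egg homogenate (2.5%, from 50% stocks), Ca2+-loaded 3 h at room temperature in Glu-IM (pH 7.2) with 0.5 mM ATP, phosphocreatine/creatine phosphokinase, oligomycin, antimycin, azide and 3 μM fluo-3. Fluo-3 fluorescence (ex 490/em 535 nm) read at 17 °C. Methylxanthine at 2 mM added 1 min before a daily-chosen, slightly active cADPR concentration. Caffeine run daily as standard.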
row,Compound,Potentiation [%]
1,O=c1[nH]c(=O)c2nc[nH]c2[nH]1,41
2,Cn1c(=O)c2[nH]cnc2n(C)c1=O,95.3

# Test system: not listed separately
# Assay: Calcium release at 2 mM as percent of 1 mM caffeine effect
row,Compound,Activity [%]
1,Cn1c(=O)c2c(ncn2C)n(C)c1=O [CAFFEINE],100

# Test system: Lytechinus pictus
# Assay: Calcium release in sea urchin egg homogenate at 2 mM as percent of 1 mM caffeine effect
row,Compound,Activity [%]
1,Cn1c(=O)c2c(ncn2CCCCO)n(C)c1=O,81
2,CC(O)CCCn1c(=O)c2c(ncn2C)n(C)c1=O (stereo not drawn),59
3,CC(=O)Cn1c(=O)c2c(ncn2C)n(C)c1=O,43
4,CC(=O)CCCCCn1cnc2c1c(=O)n(C)c(=O)n2C,107
5,CC(=O)CCCCn1cnc2c1c(=O)n(C)c(=O)n2C [LOMIFYLLINE],65
6,CC(=O)Cn1cnc2c1c(=O)n(C)c(=O)n2C,65
7,CC(=O)CCCn1cnc2c1c(=O)n(CC(C)=O)c(=O)n2C,6.7
8,CC(=O)CCCCCn1c(=O)c2c(ncn2CCCC(C)=O)n(C)c1=O,38
9,CC(O)CCCn1cnc2c1c(=O)n(C)c(=O)n2C (stereo not drawn),82
10,CC(=O)CCCn1c(=O)c2c(ncn2C)n(C)c1=O,37
11,Cn1c(=O)c2c(ncn2CCO)n(C)c1=O [ETOFYLLINE],43
12,CC(=O)CCCCCCn1c(=O)c2c(ncn2C)n(C)c1=O,76
13,CC(=O)CCn1c(=O)c2c(ncn2C)n(C)c1=O,46
14,CC(=O)Cn1c(=O)c2c(ncn2CC(C)=O)n(C)c1=O,17
15,Cn1c(=O)c2c(ncn2CCCCCc2ccccc2)n(C)c1=O,70
16,C=CCn1cnc2c1c(=O)n(C)c(=O)n2C,100
17,CC(O)Cn1cnc2c1c(=O)n(C)c(=O)n2C (stereo not drawn) [PROXYPHYLLINE],47
18,CC(O)CCCCCn1cnc2c1c(=O)n(C)c(=O)n2C (stereo not drawn),105
19,C#CCn1c(=O)c2c(ncn2CCCC(C)=O)n(C)c1=O,81
20,CC(=O)CCCn1cnc2c1c(=O)n(C)c(=O)n2C,60
21,CC(=O)CCCCCn1c(=O)c2c(ncn2C)n(C)c1=O,96
22,CC(O)Cn1c(=O)c2c(ncn2C)n(C)c1=O (stereo not drawn) [PROTHEOBROMINE],83
23,CC(=O)CCCCCn1c(=O)c2c(ncn2CCCCCC(C)=O)n(C)c1=O,54
24,CC(=O)CCn1cnc2c1c(=O)n(C)c(=O)n2C,97
25,CC(O)CCCCCn1c(=O)c2c(ncn2C)n(C)c1=O (stereo not drawn),54
26,CC(=O)CCCCCCn1cnc2c1c(=O)n(C)c(=O)n2C,112
27,Cn1c(=O)c2nc[nH]c2n(C)c1=O.O [THEOPHYLLINE],106

# Test system: not listed separately
# Assay: compound was screened for their ability to potentiate [Ca2+] release induced by cADRP(an endogenous modulator of ryanodine receptor) in sea urchin egg homogenates at a concentration 2 mM
# Assay type: functional, tissue-based
# Summary of the method: (§1)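 Lytechinus pictus egg homogenate (2.5%, from 50% stocks) in Glu-IM (pH 7.2, Hepes). It was Ca2+-loaded for 3 h at room temperature with 0.5 mM ATP, creatine kinase/phosphocreatine, oligomycin, antimycin, azide and 3 μM fluo-3. Fluo-3 fluorescence (ex 490/em 535 nm) was read at 17 °C. Methylxanthine was added 1 min before a slightly releasing cADPR concentration chosen from each experiment's cADPR concentration–response curve. Caffeine was run daily as standard.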
row,Compound,Potentiation [%]
1,Cn1c(=O)c2ncn(C)c2n(C)c1=O,28.7

# Test system: Lytechinus pictus
# Assay: Percent of 1 mM Caffeine effect to release [Ca2+] at 1 mM in sea urchin egg homogenate
row,Compound,Activity [%]
1,Cn1c(=O)c2c(ncn2CCCCCCO)n(C)c1=O,97
2,Cn1c(=O)c2c(ncn2CC(=O)O)n(C)c1=O [ACEFYLLINE],1.4
3,CC(=O)CCCCCCCCn1cnc2c1c(=O)n(C)c(=O)n2C,62
4,CC(O)CCCCCCn1cnc2c1c(=O)n(C)c(=O)n2C (stereo not drawn),98
5,CCOC(=O)Cn1cnc2c1c(=O)n(C)c(=O)n2C,87
6,Cn1c(=O)c2c(ncn2CCCCCCCCCCO)n(C)c1=O,113
7,Cn1c(=O)c2c(ncn2CCCCCC(=O)O)n(C)c1=O,9.4
8,CCOC(=O)CCCCCn1cnc2c1c(=O)n(C)c(=O)n2C,145
9,CCOC(=O)CCCCCn1c(=O)c2c(ncn2C)n(C)c1=O,103
10,Cn1cnc2c1c(=O)n(CCCCCC(=O)O)c(=O)n2C,61
11,C#CCn1c(=O)c2c(ncn2CCCCCCC(C)=O)n(C)c1=O,98

# Test system: not listed separately
# Assay: compound was screened for their ability to potentiate [Ca2+] release induced by cADRP(an endogenous modulator of ryanodine receptor) in sea urchin egg homogenates at a concentration 1 mM
# Assay type: functional, tissue-based
# Summary of the method: as §1
row,Compound,Potentiation [%]
1,Cn1c(=O)c2c(ncn2C)n(C)c1=O [CAFFEINE],100
